According to ChEMBL document CHEMBL1649119, “Daptomycin pharmacokinetics in adult oncology patients with neutropenic fever” (Antimicrob Agents Chemother, 2009):
Converted amounts (≈) assume the structure as drawn.

Experiments:
[1] = AUC (0 to infinity) in healthy human at 8 mg/kg, iv administered as 30 mins infusion every 24 hrs measured on day 14; assay type: ADME, organism-based; set-up: time infinity, dose 8 mg/kg, route intravenous; settings: plasma
[2] = AUC (0 to infinity) in nonobese adult human at 4 mg/kg, iv administered as single dose 30 mins infusion; assay type: ADME, organism-based; set-up: time infinity, dose 4 mg/kg, route intravenous; settings: plasma
[3] = Apparent volume of distribution during terminal phase in healthy human subjects at 8 mg/kg, iv administered as 30 mins infusion every 24 hrs measured on day 1; assay type: ADME, organism-based; set-up: dose 8 mg/kg, route intravenous; settings: in vivo
[4] = Clearance in healthy human subjects at 12 mg/kg, iv administered as 30 mins infusion every 24 hrs measured on day 4; assay type: ADME, organism-based; set-up: dose 12 mg/kg, route intravenous; settings: in vivo
[5] = Cmax in healthy human subjects at 8 mg/kg, iv administered as 30 mins infusion every 24 hrs measured on day 4; assay type: ADME, organism-based; set-up: dose 8 mg/kg, route intravenous; settings: in vivo
[6] = AUC (0 to infinity) in healthy human at 4 mg/kg, iv administered as 30 mins infusion every 24 hrs measured on day 1; assay type: ADME, organism-based; set-up: time infinity, dose 4 mg/kg, route intravenous; settings: plasma
[7] = Clearance in healthy human at 4 mg/kg, iv administered as 30 mins infusion every 24 hrs measured on day 7; assay type: ADME, organism-based; set-up: dose 4 mg/kg, route intravenous; settings: in vivo
[8] = AUC (0 to infinity) in healthy human subjects at 8 mg/kg, iv administered as 30 mins infusion every 24 hrs measured on day 4; assay type: ADME, organism-based; set-up: dose 8 mg/kg, route intravenous, time infinity; settings: plasma
[9] = Renal clearance in healthy adult human at 6 mg/kg, iv administered as single dose 30 mins infusion; assay type: ADME, organism-based, Kidney; set-up: dose 6 mg/kg, route intravenous; settings: in vivo, read-out: CL_renal (converted)
[10] = AUC (0 to infinity) in morbidly obese adult human at 4 mg/kg, iv administered as single dose 30 mins infusion; assay type: ADME, organism-based; set-up: time infinity, dose 4 mg/kg, route intravenous; settings: plasma
[11] = Plasma concentration in cancer patient with neutropenic fever at 6 mg/kg, iv administered as 30 mins infusion every 24 hrs measured after 24 hrs; assay type: ADME, organism-based; set-up: dose 6 mg/kg, route intravenous; settings: human
Outline: (§1)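 29 adult oncology patients with neutropenic fever received 6 mg/kg (total body weight) daptomycin as a 30-min IV infusion every 24 h. Plasma was sampled predose, at end of infusion, and 0.5, 1, 2, 4, 8, 12 and 24 h after infusion start. Total drug was measured by validated HPLC (linear 1–100 μg/ml, detection limit 1 μg/ml). Tmax was the observed value, analysed noncompartmentally.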

[12] = Cmax in morbidly obese adult human at 4 mg/kg, iv administered as single dose 30 mins infusion; assay type: ADME, organism-based; set-up: dose 4 mg/kg, route intravenous; settings: in vivo
Enterococcus = assay: Antimicrobial activity against Enterococcus; assay type: functional
[13] = Apparent volume of distribution during terminal phase in healthy human subjects at 12 mg/kg, iv administered as 30 mins infusion every 24 hrs measured on day 1; assay type: ADME, organism-based; set-up: dose 12 mg/kg, route intravenous; settings: in vivo
[14] = Volume of distribution at steady state in morbidly obese human at 4 mg/kg, iv administered as single dose 30 mins infusion; assay type: ADME, organism-based; set-up: dose 4 mg/kg, route intravenous; settings: in vivo, read-out: Vdss
Homo sapiens [15] = assay: Unbound clearance in healthy human at 6 mg/kg, iv administered as 30 mins infusion every 24 hrs measured on day 1; assay type: ADME, organism-based; set-up: dose 6 mg/kg, route intravenous; settings: in vivo
[16] = Apparent volume of distribution during terminal phase in healthy human at 8 mg/kg, iv administered as 30 mins infusion every 24 hrs measured on day 1; assay type: ADME, organism-based; set-up: dose 8 mg/kg, route intravenous; settings: in vivo
[17] = AUC (0 to infinity) in adult human subjects at 6 mg/kg, iv administered as single dose 30 mins infusion; assay type: ADME, organism-based; set-up: time infinity, dose 6 mg/kg, route intravenous; settings: plasma
[18] = AUC (0 to infinity) in healthy human at 6 mg/kg, iv administered as 30 mins infusion every 24 hrs measured on day 7; assay type: ADME, organism-based; set-up: time infinity, dose 6 mg/kg, route intravenous; settings: plasma
[19] = Clearance in healthy human at 8 mg/kg, iv administered as 30 mins infusion every 24 hrs measured on day 1; assay type: ADME, organism-based; set-up: dose 8 mg/kg, route intravenous; settings: in vivo
[20] = Clearance in healthy adult human at 6 mg/kg, iv administered as single dose 30 mins infusion; assay type: ADME, organism-based; set-up: dose 6 mg/kg, route intravenous; settings: in vivo
[21] = Plasma concentration in nonobese adult human at 4 mg/kg, iv administered as single dose 30 mins infusion measured after 24 hrs; assay type: ADME, organism-based; set-up: dose 4 mg/kg, route intravenous
[22] = Unbound fraction in healthy human plasma at 8 mg/kg, iv administered as 30 mins infusion every 24 hrs measured on day 1; assay type: ADME, organism-based; set-up: dose 8 mg/kg, route intravenous
[23] = Clearance in nonobese adult human at 4 mg/kg, iv administered as single dose 30 mins infusion; assay type: ADME, organism-based; set-up: dose 4 mg/kg, route intravenous; settings: in vivo
[24] = Apparent volume of distribution during terminal phase in healthy human subjects at 10 mg/kg, iv administered as 30 mins infusion every 24 hrs measured on day 1; assay type: ADME, organism-based; set-up: dose 10 mg/kg, route intravenous; settings: in vivo
[25] = Clearance in adult human subjects at 6 mg/kg, iv administered as single dose 30 mins infusion; assay type: ADME, organism-based; set-up: dose 6 mg/kg, route intravenous; settings: in vivo
[26] = Drug excretion in adult human subjects urine assessed as unchanged drug at 6 mg/kg, iv administered as single dose 30 mins infusion; assay type: ADME, organism-based; set-up: dose 6 mg/kg, route intravenous; settings: read-out: Drug uptake
[27] = Half life in healthy human subjects at 10 mg/kg, iv administered as 30 mins infusion every 24 hrs measured on day 1; assay type: ADME, organism-based; set-up: dose 10 mg/kg, route intravenous; settings: in vivo
[28] = Half life in healthy human subjects at 12 mg/kg, iv administered as 30 mins infusion every 24 hrs measured on day 14; assay type: ADME, organism-based; set-up: dose 12 mg/kg, route intravenous; settings: in vivo
[29] = Half life in healthy human at 8 mg/kg, iv administered as 30 mins infusion every 24 hrs measured on day 7; assay type: ADME, organism-based; set-up: dose 8 mg/kg, route intravenous; settings: in vivo
Homo sapiens [30] = assay: Apparent volume of distribution in healthy human at 4 mg/kg, iv administered as single dose 30 mins infusion; assay type: ADME, organism-based; set-up: dose 4 mg/kg, route intravenous; settings: in vivo, 0.5 h
[31] = AUC (0 to infinity) in healthy human subjects at 8 mg/kg, iv administered as 30 mins infusion every 24 hrs measured on day 1; assay type: ADME, organism-based; set-up: time infinity, dose 8 mg/kg, route intravenous; settings: plasma
[32] = AUC (0 to infinity) in adult human with hepatic impairment at 6 mg/kg, iv administered as single dose 30 mins infusion; assay type: ADME, organism-based; set-up: time infinity, dose 6 mg/kg, route intravenous; settings: plasma
[33] = Cmax in healthy human subjects at 12 mg/kg, iv administered as 30 mins infusion every 24 hrs measured on day 14; assay type: ADME, organism-based; set-up: dose 12 mg/kg, route intravenous; settings: in vivo
[34] = Cmax in healthy human at 4 mg/kg, iv administered as 30 mins infusion every 24 hrs measured on day 7; assay type: ADME, organism-based; set-up: dose 4 mg/kg, route intravenous; settings: in vivo
[35] = Drug excretion in morbidly obese adult human urine assessed as unchanged drug at 4 mg/kg, iv administered as single dose 30 mins infusion; assay type: ADME, organism-based; set-up: dose 4 mg/kg, route intravenous; settings: read-out: Drug uptake
[36] = Clearance in morbidly obese adult human at 4 mg/kg, iv administered as single dose 30 mins infusion; assay type: ADME, organism-based; set-up: dose 4 mg/kg, route intravenous; settings: in vivo
[37] = Drug excretion in healthy human urine assessed as unchanged drug at 4 mg/kg, iv administered as single dose 30 mins infusion; assay type: ADME, organism-based; set-up: dose 4 mg/kg, route intravenous; settings: read-out: Drug uptake
[38] = Half life in healthy human subjects at 6 mg/kg, iv administered as 30 mins infusion every 24 hrs measured on day 1; assay type: ADME, organism-based; set-up: dose 6 mg/kg, route intravenous; settings: in vivo
[39] = Unbound fraction in healthy human plasma at 8 mg/kg, iv administered as 30 mins infusion every 24 hrs measured on day 7; assay type: ADME, organism-based; set-up: dose 8 mg/kg, route intravenous
[40] = Half life in moderately obese adult human at 4 mg/kg, iv administered as single dose 30 mins infusion; assay type: ADME, organism-based; set-up: dose 4 mg/kg, route intravenous; settings: in vivo
[41] = Clearance in healthy human subjects at 12 mg/kg, iv administered as 30 mins infusion every 24 hrs measured on day 14; assay type: ADME, organism-based; set-up: dose 12 mg/kg, route intravenous; settings: in vivo
[42] = Cmax in healthy human at 8 mg/kg, iv administered as 30 mins infusion every 24 hrs measured on day 1; assay type: ADME, organism-based; set-up: dose 8 mg/kg, route intravenous; settings: in vivo
[43] = Tmax in cancer patient with neutropenic fever at 6 mg/kg, iv administered as 30 mins infusion every 24 hrs; assay type: ADME, organism-based; set-up: dose 6 mg/kg, route intravenous; settings: human, in vivo; outline: as §1
Homo sapiens [44] = assay: Volume of distribution in central compartment in healthy human at 4 mg/kg, iv administered as single dose 30 mins infusion; assay type: ADME, organism-based; set-up: dose 4 mg/kg, route intravenous; settings: in vivo, 0.5 h

CCCCCCCCCC(=O)N[C@@H](Cc1c[nH]c2ccccc12)C(=O)N[C@H](CC(N)=O)C(=O)N[C@@H](CC(=O)O)C(=O)N[C@@H]1C(=O)NCC(=O)N[C@@H](CCCN)C(=O)N[C@@H](CC(=O)O)C(=O)N[C@H](C)C(=O)N[C@@H](CC(=O)O)C(=O)NCC(=O)N[C@H](CO)C(=O)N[C@@H]([C@H](C)CC(=O)O)C(=O)N[C@@H](CC(=O)c2ccccc2N)C(=O)O[C@@H]1C
AUC(0-inf) [1]: 1090 µg·h/mL | AUC(0-inf) [2]: 322 µg·h/mL | Vd [3]: 0.103 L/kg | clearance [4]: 0.15 mL/min/kg | Cmax [5]: 123 µg/mL | AUC(0-inf) [6]: 425 µg·h/mL | clearance [7]: 0.138 mL/min/kg | AUC(0-inf) [8]: 858 µg·h/mL | CL renal at 0.5 h [9]: 0.064 mL/min/kg | AUC(0-inf) [10]: 548 µg·h/mL | concentration at 24 h [11]: 5.67 µg/mL | Cmax [12]: 67 µg/mL | MIC90 (Enterococcus): 2 µg/mL (≈ 1.23 µM) | Vd [13]: 0.111 L/kg | Vd [14]: 0.09 L/kg | CL (Homo sapiens [15]): 0.992 mL/min/kg | Vd [16]: 0.099 L/kg | AUC(0-inf) [17]: 928 µg·h/mL | AUC(0-inf) [18]: 747 µg·h/mL | clearance [19]: 0.12 mL/min/kg | clearance [20]: 0.171 mL/min/kg | concentration at 24 h [21]: < 3.3 µg/mL | fraction unbound at 1 day [22]: 0.09 | clearance [23]: 0.245 mL/min/kg | Vd [24]: 0.117 L/kg | clearance [25]: 0.109 mL/min/kg | dose excreted at 0.5 h [26]: 39.8% | half-life [27]: 8.4 h | half-life [28]: 7.9 h | half-life [29]: 9 h | Vd (Homo sapiens [30]): 6350 mL | AUC(0-inf) [31]: 773 µg·h/mL | AUC(0-inf) [32]: 867 µg·h/mL | Cmax [33]: 182 µg/mL | Cmax [34]: 57.8 µg/mL | dose excreted at 0.5 h [35]: 42.7% | clearance [36]: 0.13 mL/min/kg | dose excreted at 0.5 h [37]: 59.7% | half-life [38]: 7.5 h | fraction unbound at 7 day [39]: 0.09 | half-life [40]: 7.34 h | clearance [41]: 0.15 mL/min/kg | Cmax [42]: 116 µg/mL | Tmax [43]: 0.6 h | Vd (Homo sapiens [44]): 3420 mL
